Series [1] is described as follows: Cytotoxicity against human L3.6pl cells assessed as inhibition of cell growth measured after 72 hrs by ATPlite assay. The format is toxicity, cell-based. Background: Cellular ATP, detected with luciferase, serves as a proxy for viable cell number.
For series [2], the system named is L3.6pl. Put plainly: Cytotoxicity against human L3.6pl cells assessed as cell viability measured after 72 hrs by ATPlite assay. The format is toxicity, cell-based. The procedure, abridged: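 L3.6pl human pancreatic cancer cells in 96-well format were exposed to compound alone for 72 h. Growth was expressed relative to an untreated control. MTC is the highest concentration with relative growth still >90%. […] Data come from two or more experiments, each run in triplicate (n ≥ 6).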

The test system of series [3] is L3.6pl. Put plainly: Decrease in intracellular polyamine level in human L3.6pl cells assessed as putrescine level at 60 uM incubated for 24 hrs by HPLC analysis. The format is functional, cell-based. The procedure, abridged:
(§1)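 L3.6pl cells incubated 24 h at 37 °C with compound (60 μM) or 0.6% DMSO vehicle; native intracellular polyamines then measured; mean ± SD (n = 3).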

In series [4] the test system is L3.6pl. Nature of the series: Decrease in intracellular polyamine level in human L3.6pl cells assessed as spermidine level at 60 uM incubated for 24 hrs by HPLC analysis. The format is functional, cell-based. The procedure, abridged:
as §1

Series [5] has as its system CHO-K1. Put plainly: Inhibition of spermidine uptake in chinese hamster CHO-K1 cells assessed as decrease in cell growth by measuring cellular ATP content measured after 48 hrs in presence of DFMO and spermidine by ATPlite assay. The following applies: Cricetulus griseus, CHO-K1, 48 h.
Series [6] relates to CHO-K1. Nature of the series: Cytotoxicity against chinese hamster CHO-K1 cells assessed as decrease in cell viability measured after 48 hrs by ATPlite assay. The format is toxicity, cell-based, Cricetulus griseus. The following applies: cho-k1, 48 h. The essentials: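 CHO-K1 cells dosed alone in 384-well format in parallel with Assays 1 and 2; MTC taken as highest concentration giving ≥90% relative growth versus untreated control; typical error ±10% (n = 3).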

Series [7] is described as follows: Inhibition of spermidine uptake chinese hamster CHO-K1 cells assessed as decrease in cell growth by measuring cellular ATP content measured after 48 hrs in presence of DFMO and spermidine by ATPlite assay. The format is functional, cell-based. The following applies: Cricetulus griseus, CHO-K1, 48 h.
For series [8], the system named is L3.6pl. Nature of the series: Inhibition of FUBP1/DNA FUSE region interaction in human […] cells assessed as reduction in c-Myc FUSE DNA pull down at 60 uM incubated for 24 hrs by qRT-PCR analysis. The format is cell-based. The procedure, abridged:
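ChIP: L3.6pl cells ± compound (60 μM) 24 h; crosslinked FUBP1–DNA immunoprecipitated with FUBP1 antibody, crosslink reversed, FUSE sequence upstream of c-Myc promoter amplified by qPCR; mean fold change ± SEM (n = 2).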

In series [9] the test system is L3.6pl. Nature of the series: Inhibition of FUBP1/DNA FUSE region interaction in human […] cells assessed as decrease in c-myc mRNA level at 20 to 60 uM incubated for 24 hrs by qRT-PCR analysis. The format is cell-based. The following applies: dose 20-60 µM. The procedure, abridged:
(§2)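 L3.6pl cells treated 24 h with compound or matched DMSO; p21 and c-Myc mRNA by qRT-PCR, normalized to β-actin; log mean ± SD (n = 2).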
A general note: In qPCR the cycle at which signal appears reflects the starting amount.

Series [10] addresses T1, Far upstream element-binding protein 1 (Homo sapiens) (UniProt Q96AE4).
T1 sequence (whole entry): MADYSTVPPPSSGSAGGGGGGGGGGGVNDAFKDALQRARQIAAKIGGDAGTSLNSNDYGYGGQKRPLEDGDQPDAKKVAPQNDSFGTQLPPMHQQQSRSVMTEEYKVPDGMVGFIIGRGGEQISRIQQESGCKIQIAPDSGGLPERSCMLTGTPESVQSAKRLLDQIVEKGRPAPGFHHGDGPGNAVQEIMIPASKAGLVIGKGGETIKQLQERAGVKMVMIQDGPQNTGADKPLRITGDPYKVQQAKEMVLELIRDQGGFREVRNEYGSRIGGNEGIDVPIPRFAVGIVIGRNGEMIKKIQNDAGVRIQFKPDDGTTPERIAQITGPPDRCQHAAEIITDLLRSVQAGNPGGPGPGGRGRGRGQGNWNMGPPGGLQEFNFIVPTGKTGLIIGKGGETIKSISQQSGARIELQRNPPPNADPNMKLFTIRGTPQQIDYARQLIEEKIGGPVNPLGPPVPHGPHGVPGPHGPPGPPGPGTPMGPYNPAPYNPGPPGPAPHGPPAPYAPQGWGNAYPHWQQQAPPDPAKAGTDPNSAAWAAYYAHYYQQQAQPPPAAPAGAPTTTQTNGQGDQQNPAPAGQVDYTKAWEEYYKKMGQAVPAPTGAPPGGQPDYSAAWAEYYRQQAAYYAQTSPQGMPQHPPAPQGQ
Nature of the series: Binding affinity to recombinant GST tagged FUBP1 KH3-KH4 domain (unknown origin) assessed as decrease in FUBP1-FUSE DNA bound complex using 5'-IRDye700 tagged TGTATATTCCCTCGGG oligonucleotide as substrate at 30 to 60 uM measured for 30 mins by Gel shift assay relative to control. Conditions: dose 30-60 µM, DDE = dose-dependent effect. A general note: Mobility shift assays separate free from complexed probe on a gel.

Series [11] has as its system L3.6pl. Nature of the series: Inhibition of FUBP1/DNA FUSE region interaction in human […] cells assessed as increase in p21 mRNA level at 20 to 60 uM incubated for 24 hrs by qRT-PCR analysis. The format is cell-based. The following applies: dose 20-60 µM. The essentials:
as §2

The test system of series [12] is L3.6pl. Put plainly: Decrease in intracellular polyamine level in human L3.6pl cells assessed as total polyamine level at 60 uM incubated for 24 hrs by HPLC analysis. The format is functional, cell-based. The procedure, abridged:
as §1

The subject of series [13] is L3.6pl. Nature of the series: Inhibition of FUBP1/DNA FUSE region interaction in human […] cells assessed as reduction in c-myc protein level at 20 to 60 uM incubated for 24 hrs by Western blot analysis. The format is cell-based. The following applies: dose 20-60 µM. The essentials: (§3)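 Western blot of L3.6pl cells after 24 h compound treatment with matched DMSO loading; c-Myc, p21 and FUBP1 probed, GAPDH as loading control; at least three independent experiments.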

For series [14], the system named is L3.6pl. Put plainly: Decrease in intracellular polyamine level in human L3.6pl cells assessed as spermine level at 60 uM incubated for 24 hrs by HPLC analysis. The format is functional, cell-based. The essentials: as §1
Series [15] deals with L3.6pl. Nature of the series: Inhibition of FUBP1/DNA FUSE region interaction in human […] cells assessed as increase in p21 protein level at 20 to 60 uM incubated for 24 hrs by Western blot analysis. The format is cell-based. The following applies: dose 20-60 µM. The procedure, abridged: as §3
Series [16] can be described thus: Inhibition of spermidine uptake in human L3.6pl cells assessed as inhibition of cell growth by measuring cellular ATP content at MTC measured after 72 hrs in presence of DFMO and spermidine by ATPlite assay. The format is functional. The essentials:
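L3.6pl cells with DFMO and spermidine over 72 h, compound dosed up to its MTC; ECx = percentage effect at the MTC on scale between DFMO-only (50%) and DFMO + Spd (100%) controls; average of ≥2 experiments in triplicate (n ≥ 6).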

Series [17] concerns L3.6pl. Put plainly: Inhibition of polyamine uptake in human L3.6pl cells assessed as inhibition of Ant44-induced toxicity by measuring cellular ATP content at MTC measured after 72 hrs in presence of Ant44 by ATPlite assay. The format is functional. The essentials: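 L3.6pl cells, Ant44 challenge over 72 h, compound dosed up to its MTC; ECx = percentage effect at the MTC on scale from Ant44-only (50% growth) to untreated (100%); average of ≥2 experiments in triplicate (n ≥ 6).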

Series [18] deals with L3.6pl. Put plainly: Inhibition of polyamine transport system in human L3.6pl cells assessed as reduction in [3H] spermidine uptake preincubated for 72 hrs in presence of DFMO followed by [3H]-spermidine addition and measured after 15 mins by scintillation counter method. The format is cell-based. The following applies: time 72.25 hrs. The procedure, abridged: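 L3.6pl cells incubated 72 h with DFMO alone or DFMO plus compound, then 3H-Spd added for 15 min; intracellular 3H-Spd measured; mean ± SD (n = 3).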

Series [19] concerns L3.6pl. Nature of the series: Inhibition of polyamine transport system in human L3.6pl cells assessed as reduction in [3H] spermidine uptake preincubated for 24 hrs followed by [3H]-spermidine addition and measured after 15 mins by scintillation counter method. The format is cell-based. Conditions: time 24.25 hrs. The essentials:
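L3.6pl cells pretreated 24 h with compound, then 3H-Spd added for 15 min; intracellular 3H-Spd measured; mean ± SD (n = 3).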

The values that follow come from ChEMBL document CHEMBL5150043, “Discovery of Anthranilic Acid Derivatives as Difluoromethylornithine Adjunct Agents That Inhibit Far Upstream Element Binding Protein 1 (FUBP1) Function” (J Med Chem, 2022).

Molecules are shown by their SMILES. Active and inactive are the calls of the source. No cut-off for these calls is given here.

With `COc1ccc(C(=O)Nc2ccc(N3CCN(c4cc(Cl)ccc4C)CC3)cc2C(=O)O)cc1`, the half-inhibitory concentration (IC50) at 72 h in [1] worked out at 16.8 µM. The results for the MTC with L3.6pl [2] and in the series with CHO-K1 [6] were 8 µM and 13 µM, respectively. The result in the series on L3.6pl [3], in the series on L3.6pl [4], in the series on L3.6pl [12] and in the series on L3.6pl [14] was Active. Further, the 50% effective concentration (EC50) in the series with CHO-K1 [5] is 8 µM; in series [7] it was over 40 µM. The inhibition entry with L3.6pl [8], in the series with L3.6pl [9] and in the series on L3.6pl [11] was “Active” each time. In addition, in series [10], the Activity entry was “Dde”. Also, the inhibition entry in the series on L3.6pl [13] (DDE = dose-dependent effect) and in the series on L3.6pl [15] (DDE = dose-dependent effect) was “Dde” each time.
On to `COc1ccc(-c2cc(C(F)(F)F)n3nc(-c4cccs4)cc3n2)cc1OC`, for which the inhibition result in the series on L3.6pl [13] and with L3.6pl [15] was “Active” each time.
For `Cc1ccccc1CN1CCN(c2ccc(NC(=O)C(C)(C)C)cc2)CC1`, in series [1], the IC50 at 72 h is over 10 µM. Also, the MTC with L3.6pl [2] was 10 µM; in the series with CHO-K1 [6], 2 µM. For the same compound, the EC50 in the series with CHO-K1 [5] is 2 µM. In addition, the “inhibition (INH)” value (in [16]; in the series on L3.6pl [17]) was 15% throughout.
Take `COc1ccc(C(=O)Nc2ccc(N3CCN(c4ccccc4Cl)CC3)cc2C(=O)O)cc1`: the concentration for half-maximal inhibition (IC50) at 72 h in series [1] came to 125 µM. Also, the figures for the MTC with L3.6pl [2] and with CHO-K1 [6] were 90 µM and 28 µM, respectively. Besides, the EC50 in the series on CHO-K1 [5] was determined as 27 µM. For the same compound, the inhibition (INH) in [16] worked out at 2%; in the series with L3.6pl [17], 27%.
`COc1ccc(C(=O)Nc2ccc(N3CCN(c4ccccc4OC)CC3)cc2C(=O)O)cc1`: the IC50 at 72 h in series [1] came out at 13.3 µM. Also, the MTC is 6 µM with L3.6pl [2] and over 40 µM with CHO-K1 [6]. The results for the EC50 (in the series with CHO-K1 [5]; in series [7]) were 26 µM and 9 µM, respectively. The results for the inhibition (INH) (in series [16]; with L3.6pl [17]) were 8% and 25%, respectively.
Consider `O=C(Nc1ccc(N2CCN(c3ccccn3)CC2)cc1C(=O)O)c1ccco1`, for which the IC50 at 72 h in [1] is over 50 µM. Besides, the MTC in the series with L3.6pl [2] was 12 µM; in the series on CHO-K1 [6] it was over 40 µM. Also, the EC50 (with CHO-K1 [5]; in series [7]) was over 40 µM throughout. Further, the inhibition (INH) in [16] was 31%; in the series on L3.6pl [17], 41%.
In the case of `COc1ccccc1C(=O)Nc1ccc(N2CCC(Oc3ccccc3)CC2)cc1C(=O)O`, the IC50 at 72 h in [1] is 38.6 µM. For the same compound, the MTC in the series with L3.6pl [2] was 10 µM; in the series with CHO-K1 [6], over 40 µM. Also, the concentration giving a half-maximal response (EC50) with CHO-K1 [5] turned out to be 19 µM; in series [7], 32 µM. Besides, the inhibition (INH) amounted to 45% in series [16] and 35% in the series on L3.6pl [17].
Regarding `COc1ccccc1C(=O)Nc1ccc(N2CCN(c3cc(Cl)ccc3C)CC2)cc1C(=O)O`, in series [1], the concentration for half-maximal inhibition (IC50) at 72 h was 29.1 µM. Moreover, the MTC in the series with L3.6pl [2] turned out to be 7 µM; in the series on CHO-K1 [6] it was 19 µM. Besides, the values for the concentration giving a half-maximal response (EC50) (with CHO-K1 [5]; in series [7]) were 21 µM and 2 µM, respectively.
For the compound `CNCCCCNCCCCNCc1cc(CNCCCCNCCCCNC)cc(CNCCCCNCCCCNC)c1`, the inhibition entry in the series on L3.6pl [18] and in the series on L3.6pl [19] was “Active” each time.
`COc1ccc(C(=O)Nc2ccc(N3CCC(c4cccc(C)c4)C3)cc2C(=O)O)cc1` (centres undefined): the concentration for half-maximal inhibition (IC50) at 72 h in series [1] was 39.9 µM. The MTC in the series with L3.6pl [2] is 25 µM; in the series on CHO-K1 [6], over 40 µM. The half-maximal effective concentration (EC50) (in the series on CHO-K1 [5]; in [7]) was over 40 µM throughout.
For the compound `NCCCC(N)(C(=O)O)C(F)F` (centres undefined), the result in the series with L3.6pl [3] and in the series on L3.6pl [4] was Active.

As a reminder, the IC50 is the concentration needed to halve the response being measured. By EC50 is commonly meant the midpoint of the concentration-response curve.
